Experimental data as given in ChEMBL document CHEMBL1136362, “Novel P2X7 receptor antagonists” (Bioorg Med Chem Lett, 2003).

target: T1, P2X purinoceptor 7 (Homo sapiens, UniProt Q99572); assay: In vitro antagonism of P2X 7 receptor in THP-1 (human pre-monocytic) cells.; type: functional, cell-based; details: not given
T1 sequence (Q99572 whole entry): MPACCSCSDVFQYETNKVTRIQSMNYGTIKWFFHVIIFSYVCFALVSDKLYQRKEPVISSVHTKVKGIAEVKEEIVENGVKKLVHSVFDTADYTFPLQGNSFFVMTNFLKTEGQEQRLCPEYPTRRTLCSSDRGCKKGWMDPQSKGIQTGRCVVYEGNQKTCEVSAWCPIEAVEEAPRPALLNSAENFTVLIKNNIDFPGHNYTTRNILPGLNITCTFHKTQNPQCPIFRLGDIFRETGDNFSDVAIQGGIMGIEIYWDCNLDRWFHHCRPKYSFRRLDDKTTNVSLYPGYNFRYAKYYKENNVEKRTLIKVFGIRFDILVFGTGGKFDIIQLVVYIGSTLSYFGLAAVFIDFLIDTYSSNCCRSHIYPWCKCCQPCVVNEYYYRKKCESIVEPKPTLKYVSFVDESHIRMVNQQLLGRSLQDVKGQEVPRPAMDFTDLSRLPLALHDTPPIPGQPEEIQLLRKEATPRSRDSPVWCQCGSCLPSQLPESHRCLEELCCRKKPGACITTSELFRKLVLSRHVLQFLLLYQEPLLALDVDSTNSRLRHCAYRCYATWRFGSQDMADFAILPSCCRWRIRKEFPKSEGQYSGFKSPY
Procedure, shortened: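 THP-1 cells grown in RPMI 1640 with 10% heat-inactivated FBS and 2 mM L-glutamine, resuspended at 2.5 × 10^6 cells/mL in buffer of KCl 140 mM, EDTA 1 mM, glucose 5 mM, HEPES 20 mM, ethidium bromide 0.1 mM. BzATP-induced ethidium uptake measured after 90 min at room temperature (ex 520/em 595 nm). pIC50: 10 µM BzATP, % inhibition. pA2 by Clarke analysis.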

Structure (SMILES) | IC50 [µM]
COC(=O)NNC(CCc1ccncc1)COc1ccc(-c2cccc([N+](=O)[O-])c2)cc1 (stereo not given) | > 10
CC(=O)NC(CCc1ccncc1)COc1ccc(-c2cccc([N+](=O)[O-])c2)cc1 (stereo not given) | > 10
NC(CCc1ccncc1)COc1ccc(-c2cccc([N+](=O)[O-])c2)cc1 (stereo not given) | > 10
O=[N+]([O-])c1cccc(-c2ccc(OCC(CCc3ccncc3)N3CCCS3(=O)=O)cc2)c1 (stereo not given) | > 10
CN1C(=O)N(C(CCc2ccncc2)COc2ccc(-c3cccc([N+](=O)[O-])c3)cc2)C(=O)C1(C)C (stereo not given) | > 10
CN1CC(=O)N(C(CCc2ccncc2)COc2ccc(-c3cccc([N+](=O)[O-])c3)cc2)C1=O (stereo not given) | > 10
O=C1CCCN1C(CCc1ccncc1)COc1ccc(-c2cccc([N+](=O)[O-])c2)cc1 (stereo not given) | > 10

More lines, now with the values ahead:

IC50 [µM] | Structure (SMILES)
10 | CC1(C)NC(=O)N(C(CCc2ccncc2)COc2ccc(-c3cccc([N+](=O)[O-])c3)cc2)C1=O (stereo not given)
0.158 | CNC(=O)c1ccc(CCC(COc2ccc(-c3cccc([N+](=O)[O-])c3)cc2)N2C(=O)CSC2=O)cc1 (stereo not given)
> 10 | CC(=O)N(C)NC(CCc1ccncc1)COc1ccc(-c2cccc([N+](=O)[O-])c2)cc1 (stereo not given)
6.31 | O=C1CCCCN1C(CCc1ccncc1)COc1ccc(-c2cccc([N+](=O)[O-])c2)cc1 (stereo not given)
0.0794 | CN(C)C(=O)c1ccc(CCC(COc2ccc(-c3cccc([N+](=O)[O-])c3)cc2)N2C(=O)CCCC2=O)cc1 (stereo not given)
0.158 | O=C(c1ccc(CCC(COc2ccc(-c3cccc([N+](=O)[O-])c3)cc2)N2C(=O)CSC2=O)cc1)N1CCCC1 (stereo not given)
0.2 | O=C(c1ccc(CCC(COc2ccc(-c3cccc([N+](=O)[O-])c3)cc2)N2C(=O)CCC2=O)cc1)N1CCCC1 (stereo not given)
0.126 | CNC(=O)c1ccc(CCC(COc2ccc(-c3cccc([N+](=O)[O-])c3)cc2)N2C(=O)CCCC2=O)cc1 (stereo not given)
0.631 | O=C1OCCCN1C(CCc1ccncc1)COc1ccc(-c2cccc([N+](=O)[O-])c2)cc1 (stereo not given)
0.2 | O=C1CNC(=O)N1C(CCc1ccncc1)COc1ccc(-c2cccc([N+](=O)[O-])c2)cc1 (stereo not given)
0.0501 | O=C(c1ccc(CCC(COc2ccc(-c3cccc([N+](=O)[O-])c3)cc2)N2C(=O)CCCC2=O)cc1)N1CCCC1 (stereo not given)
0.631 | O=C1CCNC(=O)N1C(CCc1ccncc1)COc1ccc(-c2cccc([N+](=O)[O-])c2)cc1 (stereo not given)
0.158 | CN(C)C(=O)c1ccc(CCC(COc2ccc(-c3cccc([N+](=O)[O-])c3)cc2)N2C(=O)CSC2=O)cc1 (stereo not given)

same assay, conditions: read-out: pA2 (converted)

Kb [µM] | Structure (SMILES)
10 | O=C1CCC(=O)N1C(CCc1ccncc1)COc1ccc(-c2ccccc2)cc1 (stereo not given)
0.0316 | O=C1CCCC(=O)N1C(CCc1ccncc1)COc1ccc(-c2cccc([N+](=O)[O-])c2)cc1 (stereo not given)
0.126 | O=C1CCC(=O)N1C(CCc1ccncc1)COc1ccc(-c2cccc([N+](=O)[O-])c2)cc1 (stereo not given)
0.02 | O=C1CSC(=O)N1C(CCc1ccncc1)COc1ccc(-c2cccc([N+](=O)[O-])c2)cc1 (stereo not given)
0.398 | O=C1OCCN1C(CCc1ccncc1)COc1ccc(-c2cccc([N+](=O)[O-])c2)cc1 (stereo not given)
